# Only some compounds are listed: those with a hit (about 1.9% of all), similar ones and a draw of the others.
# HSV replic up – increases HSV replication in cells; actives 0.005% (n = 220,000); AID 1956; maximum fold increase; HSV replication augmentation in cells, fold increase; in the data active means maximum fold increase above about 1.5; inconclusive means no clear call, values can overlap the other calls; tested in PC3 cells
# Furin inh – inhibitors of human furin; purified furin, fluorogenic substrate cleavage; AID 463115; actives 0.061% (n = 220,000); inhibition, % at 20 µM or 30 µM; P09958; in the data active means inhibition above about 25%
# Target sequence (P09958 108-714 limits assumed): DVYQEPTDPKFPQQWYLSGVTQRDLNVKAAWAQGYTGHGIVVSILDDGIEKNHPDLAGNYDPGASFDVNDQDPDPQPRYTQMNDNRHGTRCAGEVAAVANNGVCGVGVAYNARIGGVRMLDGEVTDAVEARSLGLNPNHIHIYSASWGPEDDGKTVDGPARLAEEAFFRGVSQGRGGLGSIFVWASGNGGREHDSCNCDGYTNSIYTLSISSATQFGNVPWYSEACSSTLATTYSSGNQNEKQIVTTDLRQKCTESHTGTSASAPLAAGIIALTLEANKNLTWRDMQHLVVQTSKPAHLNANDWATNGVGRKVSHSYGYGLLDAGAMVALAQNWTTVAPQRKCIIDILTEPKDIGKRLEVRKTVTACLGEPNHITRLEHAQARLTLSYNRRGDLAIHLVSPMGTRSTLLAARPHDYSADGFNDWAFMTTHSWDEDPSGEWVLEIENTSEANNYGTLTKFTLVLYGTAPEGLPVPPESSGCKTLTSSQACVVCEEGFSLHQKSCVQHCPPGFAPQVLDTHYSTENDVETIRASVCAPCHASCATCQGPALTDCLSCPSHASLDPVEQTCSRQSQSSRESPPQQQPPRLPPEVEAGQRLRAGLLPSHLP
# MT stabilizer – microtubule stabilizers in HeLa cells; actives 0.83% (n = 200,000); % tubulin-high responders, % at 10 µM; HeLa tubulin immunostaining HCS, 24 h; share of cells brighter than vehicle mean+2SD;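 active means plate Z-score above 3 for both tubulin-high and condensed-nucleus cell shares, with cell loss under 80%, at 10 µM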;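 further: anti alpha tubulin signal scored within the nucleus-defined area of each cell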
# Insulin prom up – MIN6 insulin promoter up-regulation | actives 0.3% (n = 190,000) | AID 1625 | MIN6 insulin promoter-GFP reporter, high-content imaging; hits give high values | z-score at 5 µM;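 active means z-score above 3 at 5 µM with at least 500 cells counted in the well; inconclusive means wells under 500 cells, flagged as cytotoxic or low count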
# Autophagy HCS – alters autophagy in cells; MEF GFP-LC3 puncta imaging; test concentration mostly 10 µM; calls only at 10 µM (by protocol); actives 0.98% (n = 190,000); AID 463193;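 active means percentage of spot-positive cells more than 3 SD above its plate mean, without a fluorescence outlier flag or 80% toxicity; inconclusive means no clear call, values can overlap the other calls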
# bCat nuc transl – beta-catenin nuclear translocation modulation; HeLa beta-catenin nuclear translocation, immunofluorescence imaging; nuclear translocation activity, % at 5 µM; actives 0.3% (n = 190,000);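 active means nuclear translocation activity above 50% at 5 µM, with a well cell count of 50 or more; inconclusive means wells under 50 cells across six images, flagged as toxic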;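 further: per-cell ratio of nuclear to cytoplasmic median beta-catenin stain intensity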
#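 assay system = human HeLa cells, endogenous beta-catenin | times = compound treatment 24 h, 37°C, 5% CO2 | detection = Anti-beta-catenin immunofluorescence on PFA-fixed, Triton-permeabilized cells, DAPI nuclei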
# Numbers stand for hits; n = inactive; u = inconclusive; x = not tested or not shown; + = active, no number.
SMILES,HSV replic up,Furin inh,MT stabilizer,Insulin prom up,Autophagy HCS,bCat nuc transl
Cc1ccc(Nc2c(N)c(=O)oc3ccccc23)cc1,n,n,30,x,+,n
Cc1ccc(CSc2nc3ccccc3cc2C=O)cc1,n,n,21,n,n,n
Cc1c(C(=O)C(=O)N2c3ccccc3CC2C)c2ccccc2n1C (centres undefined),n,n,16.8,n,n,n
CN(C)C(=O)CSc1cccc2cccnc12,n,n,n,n,+,x
N#Cc1cc2ccccc2nc1N,n,n,n,n,+,n
O=C(Cc1ccc(Cl)cc1)Nc1ccc(-c2nnc(-c3ccco3)o2)cc1,n,n,n,n,n,n
NC(=O)c1ccc(NC(=O)CSc2nnc(-c3ccncc3)n2Cc2ccco2)cc1,n,n,x,x,x,n
COc1ccc(-c2nc(Cn3c(SCc4cccc(F)c4)nc4ccncc43)c(C)o2)cc1OC,n,n,n,n,+,n
CC(=O)N(CCC1(c2ccc(C)cc2)CCOC(C(C)C)C1)Cc1ccco1 (centres undefined),n,n,x,n,x,n
O=C(O)CCS(=O)(=O)c1ccccc1Cl,n,n,n,n,n,n
Nc1[nH]ncc1N=Nc1ccc(Cl)cc1,n,n,n,x,n,x
O=C(N/N=C/c1c[nH]c2ccccc12)c1cc(-c2ccc3ccccc3c2)n[nH]1,n,n,26,n,n,80
COc1ccc(CN=Cc2c(O)[nH]c3ccccc23)cc1,n,n,n,n,n,n
CCOC(=O)C1=C(C)N=c2s/c(=C\c3ccc(OC(C)=O)c(OCC)c3)c(=O)n2C1/C=C/c1ccccc1 (centres undefined),n,n,n,n,+,n
CCc1c(C)nc2ncnn2c1NCCc1ccc(OC)cc1,n,n,37,u,n,85
Clc1ccc(-n2ncc3c(NCCCn4ccnc4)ncnc32)cc1,n,n,n,n,n,n
COc1cccc(SCc2noc(C(=O)NCCCN3CCOCC3)c2C(=O)NCCCN2CCOCC2)c1,n,x,x,x,x,x
CCC(CC)c1nc(C#N)c(NCc2ccccc2)o1,n,n,15,n,n,n
CCCCOc1ccc(OC(=O)Nc2cc(Cl)ccc2OC)cc1,n,n,x,n,x,n
COC(=O)c1sc2ccccc2c1-n1cccc1C(=O)C(=O)Nc1ccc(Cl)cc1,n,n,40,x,n,x
Cn1cnc([N+](=O)[O-])c1SCC(O)CN1CCCCC1 (centres undefined),n,n,n,n,+,n
Nc1nc(-c2ccccc2)cc(-c2ccccc2O)n1,n,n,n,n,n,n
CCOC(=O)c1ccccc1NC(=O)Cn1c(-c2nonc2N)nc2ccccc21,n,n,n,x,n,63.0
CC(=O)C1=C(C)NC(SCSc2ccccc2)=C(C#N)C1c1cccnc1 (centres undefined),n,n,n,n,n,n
CCOC(=O)NC(=S)Nc1ccc(C(C)(C)C)cc1,n,n,x,n,x,n
SMILES,HSV replic up,Furin inh,MT stabilizer,Insulin prom up,Autophagy HCS,bCat nuc transl
COC(=O)c1sccc1NC(=S)N1CCN(c2cccc(C)c2C)CC1,n,n,15,n,n,n
COc1ccc(-c2nc(C(N)=O)c3[nH]c(=O)n(-c4cccc(Cl)c4)c3n2)cc1OC,x,n,n,n,n,x
O=C(Cc1cccs1)N(CC1CCCO1)C1(C(=O)NC2CCCC2)CCCCC1 (centres undefined),n,n,n,n,n,x
O=C(Cn1cnc2sc(-c3ccccc3)cc2c1=O)NCc1ccco1,n,n,27,n,n,n
C=CCN(c1ccccc1)S(=O)(=O)c1cccc(C(=O)OCC(=O)NC2CC2)c1,n,n,n,n,+,n
COc1ccccc1NC(=O)N(CCN1CCOCC1)Cc1cc2cc(C)cc(C)c2[nH]c1=O,n,n,n,n,n,n
Cc1nc2ccc(S(=O)(=O)Nc3cc(-c4nc5cccnc5s4)ccc3C)cc2s1,n,n,21,n,n,n
O=C(NCCCN1CCCCC1)C1(S(=O)(=O)c2ccc(Cl)cc2)CC1,n,n,n,x,x,n
Cn1cc(/C=N/n2cnc3scc(-c4ccc(Cl)cc4)c3c2=O)c2ccccc21,n,n,n,n,n,187
COc1ccc(NC(=O)c2cc3ccc4c5ccccc5[nH]c4c3cc2O)cc1,n,n,x,n,x,n
O=C(c1ccco1)N1c2ccccc2Sc2ccccc21,n,n,n,n,n,n
CC(Nc1nc(N2CCNCC2)nc2ccccc12)c1ccccc1 (centres undefined),n,n,n,n,+,n
COc1ccc(C2CC(c3ccc4ccccc4c3)=NN2C(=O)COC(=O)C2CCC(=O)N2)cc1 (centres undefined),n,n,n,n,n,n
CN(C)C(CNC(=S)Nc1cccc(Cl)c1)c1cccnc1 (centres undefined),n,n,n,n,n,n
O=C(N1CCN(c2ccccn2)CC1)N1c2ccccc2Sc2ccccc21,x,n,30.9,n,n,n
Cc1ccc(O)c(NC(=S)NC(=O)/C=C/c2ccco2)c1,n,n,n,n,n,n
Cc1noc(C)c1COc1ccc(CC(=O)NC2CCCCCC2)cc1,n,n,n,n,n,n
N#Cc1cc(-c2ccccc2)oc1NC(=O)c1ccccc1,n,n,44.0,n,n,n
Oc1ccc(/C=N/n2c3ccccc3c3ccccc32)cc1,n,n,n,n,n,n
NS(=O)(=O)c1cccc2cccnc12,n,n,n,5.5,n,n
CC(NC(=O)/C(C#N)=C1\N=C(NC(=O)c2ccco2)c2ccccc21)c1ccccc1 (centres undefined),n,n,x,3.7,x,n
CCc1nnc(NC(=O)CSc2nnc(-c3ccccc3O)n2-c2ccc(C)cc2)s1,n,n,38,n,n,n
O=C(/C=C/c1cccc([N+](=O)[O-])c1)Nc1ccc(Cl)cn1,n,n,10,n,n,n
CCn1c2ccccc2c2cc(/C=N/NC(=O)c3cccc(C)c3)ccc21,n,n,30,n,n,n
Fc1ccc(NC(=S)N2CCSC2c2cccs2)cc1 (centres undefined),n,n,n,n,n,n
SMILES,HSV replic up,Furin inh,MT stabilizer,Insulin prom up,Autophagy HCS,bCat nuc transl
COc1cccc(C(=O)N/N=C(/c2ccccc2)c2ccccn2)c1,n,n,n,n,+,n
COCc1ccc(CN2CCCC(CO)(Cc3ccccc3)C2)o1 (centres undefined),n,n,n,n,n,n
COc1ccc(C2CC(c3ccc4ccccc4c3)=NN2C(=O)CN2CCC(C(N)=O)CC2)cc1 (centres undefined),n,n,n,n,n,n
CC1=NN(c2ccccc2)C(=O)/C1=C/c1c(O)n(-c2ccc(F)c(Cl)c2)[nH]c1=O,n,n,n,n,n,n
Clc1cccc(-c2nnc(SC/C=C/c3ccccc3)n2Cc2ccco2)c1,n,n,37.3,x,n,n
Cc1ccc(C(=O)c2cc([N+](=O)[O-])ccc2N2CCOCC2)cc1C,n,n,20,n,n,n

# Assay outcomes deposited in PubChem BioAssay by several laboratories.
